This is a sample that favours compounds with a hit; in the whole collection about 2.1% have one here.
APJ antag: antagonists of human APJ apelin receptor; P35414; CHO-K1 APJ beta-arrestin complementation, luminescence; inhibition, % at 20 µM; 330,000 compounds, 0.32% hits; AID 2521;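 active = inhibition above about 40% at 20 µM, limit read from the data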;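 also: cells challenged with 10 nM apelin-13 agonist together with compound; plate controls were apelin-13 plus DMSO wells for no effect and DMSO wells lacking apelin-13 for full effect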
CXCR6 block: inhibitors of human CXCR6 receptor. O00574. CHO-K1 PathHunter CXCR6 beta-arrestin, luminescence. 360,000 compounds, 0.36% hits. AID 602244. inhibition, % at 20 µM; in the data active = inhibition above about 34%, passing the limit was not always enough;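 also: antagonist mode with CXCL16 agonist at 10 nM final; 0% = 10 nM CXCL16 with DMSO and 100% = unstimulated wells without agonist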
HTR2A ag: mouse HTR2A agonism via beta-arrestin recruitment; CHO-K1 mHTR2A beta-arrestin complementation, luminescence; percent of 30 µM serotonin response; 360,000 compounds, 0.66% hits; AID 624169; P35363; activation, % at 7.6 µM;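 active = activation above a run cutoff, the mean activation of all tested compounds plus 3 SD, cut at about 14% in these data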;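 also: 0% = plate median of compound wells and 100% = 30 µM serotonin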
Target sequence (P35363 whole entry, looked up): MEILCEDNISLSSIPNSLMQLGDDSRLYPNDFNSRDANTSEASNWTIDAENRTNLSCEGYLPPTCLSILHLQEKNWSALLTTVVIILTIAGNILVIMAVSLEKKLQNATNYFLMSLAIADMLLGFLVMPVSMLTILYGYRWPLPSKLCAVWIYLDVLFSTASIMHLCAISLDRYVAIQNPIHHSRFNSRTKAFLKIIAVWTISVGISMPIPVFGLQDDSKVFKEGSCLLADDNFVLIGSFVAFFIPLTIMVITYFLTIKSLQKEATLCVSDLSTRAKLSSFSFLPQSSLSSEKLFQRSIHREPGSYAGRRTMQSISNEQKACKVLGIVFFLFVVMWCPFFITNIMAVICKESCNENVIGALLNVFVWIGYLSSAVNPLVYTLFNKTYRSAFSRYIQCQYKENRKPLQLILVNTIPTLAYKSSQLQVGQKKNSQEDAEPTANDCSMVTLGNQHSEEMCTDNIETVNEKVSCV
APJ ag: activates the human apelin receptor APJ; P35414; 330,000 compounds, 0.11% hits; activation, % at 20 µM; CHO-K1 APJ PathHunter beta-arrestin, luminescence; 0% DMSO wells, 100% apelin;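 active = activation more than six SD over the plate average, tested at 20 µM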;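 also: 0% = DMSO alone and 100% = apelin-13 at 10 nM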
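assay system = CHO-K1 APJ beta-arrestin complementation cell line | input = cell density 1000 per well | dosing = compound 20 µM once, DMSO 1% | timing = compound 90 min 25 °C, reagent 1 h | measured by = luminescence from split beta-galactosidase complementation, Galacton Star/Emerald II substrate | read-out basis = APJ agonist activity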
CCR6 antagonist: blocks CCL20-driven beta-arrestin recruitment at human CCR6; P51684; CHO-K1 CCR6 PathHunter beta-arrestin, luminescence, CCL20-stimulated; inhibition, % at 20 µM; 340,000 compounds, 0.49% hits; AID 493098;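 active = compounds whose inhibition of the agonist-driven luminescence signal at 20 µM reaches about 50%, limit read from the data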;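 also: cells stimulated with CCL20 at 14 nM final; plate controls were DMSO with CCL20 for no effect and DMSO without agonist for full effect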
EBI2 block: blocks human EBI2 receptor beta-arrestin signaling; 360,000 compounds, 0.81% hits; EBI2 beta-arrestin recruitment, luminescence, 7a,25-OHC stimulated; AID 651636; P32249; inhibition, % at 5 µM; in the data active = inhibition above about 38%;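 also: enzyme fragment complementation signal reports receptor beta-arrestin coupling in cells; 0% = agonist plus DMSO wells and 100% = wells without agonist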
EBI2 conf: EBI2 (human) antagonism, single concentration confirmation; shares compounds with EBI2 block; EBI2 beta-arrestin luminescence, 7a,25-OHC antagonism; inhibition, % at 5 µM; 2,400 compounds, 29% hits;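 active = inhibition of at least 50%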
EBI2 ag: EBI2 agonism counter-screen; EBI2-expressing cells, agonist mode, luminescence, 60 min; 0% vehicle, 100% 7α,25-dihydroxycholesterol control; activation, % at 5 µM; shares compounds with EBI2 block; 2,400 tested, under 10 active; AID 652000;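 active = activation of at least 50%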
bGal cs: counter-screen for EBI2 antagonists: E. coli beta-galactosidase inhibition | shares compounds with EBI2 block | purified beta-galactosidase, luminescent Galacton Star, 15 min | inhibition, % at 5 µM | 2,400 compounds, 1% hits | AID 652176;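 active = replicate-average signal at least 3 plate SD below neutral wells, shown as high inhibition, flagging enzyme-inhibiting false positives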;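 also: 0% = DMSO wells with enzyme and 100% = wells lacking enzyme; higher means stronger loss of beta-gal luminescence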
The depositor's hits bear a star; / = no result given.

SMILES	APJ antag	CXCR6 block	HTR2A ag	APJ ag	CCR6 antagonist	EBI2 block	EBI2 conf	EBI2 ag	bGal cs
COc1cc(-c2nc3cc(C)ccn3c2NC2CCCCC2)ccc1-c1ccc(C(C)=O)cc1	13	10	0	7	8	59*	46	-2	-2
COc1ccccc1N(C(=O)c1ccncc1)c1nc(-c2ccc([N+](=O)[O-])cc2)cs1	-3	-9	0	6	7	55*	74*	1	1
CCOC(=O)N1CCN(C(=S)NC(=O)/C=C/c2ccc(C)cc2)CC1	10	-1	6	-7	12	83*	48	0	7
Cc1cc(C)c(NC(=O)CN(C)C(=O)CNC(=O)c2cccs2)c(C)c1	-2	-1	-6	-1	4	-4	/	/	/
COc1ccc(OCCCC(=O)N2CCN(S(=O)(=O)c3cccc(F)c3)CC2)cc1	11	-9	-4	-3	10	58*	29	0	3
CCOC(=O)c1c(-c2cccs2)csc1NC(=O)c1ccco1	20	-5	5	1	-17	0	/	/	/
O=C(NCC[C@H]1CC[C@@H](NC(=O)C2CCC2)[C@@H](CO)O1)c1cc(Cl)cc(Cl)c1	/	/	3	/	/	2	/	/	/
Cc1ccsc1C1Nc2ccc3ncccc3c2C2=C1C(=O)CC(C)(C)C2 (configuration not stated)	-18	12	-5	0	18	94*	76*	0	3
O=C(Nc1ccc(-c2csc(Nc3cccc(C(F)(F)F)c3)n2)cc1)c1ccccc1	-13	1	6	1	-8	20	/	/	/
O=C(CCS(=O)(=O)c1ccc(F)cc1)Nc1nc(-c2ccccn2)cs1	-12	-9	1	4	3	-14	/	/	/
COc1ccc(N2CC(C(=O)Nc3ccc(S(=O)(=O)N4CCCCC4)cc3)CC2=O)cc1 (configuration not stated)	-13	1	8	-2	16	75*	56*	1	0
O=C1N/C(=N/O)S/C1=C/c1cccc([N+](=O)[O-])c1	-3	6	1	-1	6	2	/	/	/
CN(C)/C=C/C(=O)/C=C/c1ccc(Cl)cc1	-3	6	-1	-2	11	9	/	/	/
COc1ccc(S(=O)(=O)N(C)C[C@@H]2OCc3cnnn3CCCC(=O)N([C@H](C)CO)C[C@@H]2C)cc1	/	-5	-3	/	/	-16	/	/	/
CCOc1ccccc1NC(=O)C1CCCN(S(=O)(=O)c2ccc3c(c2)C(C)(C)C(=O)N3C)C1 (configuration not stated)	7	2	-1	-2	3	-2	/	/	/
CN(C)c1ccc(CN(C(=O)c2cccs2)C2CCS(=O)(=O)C2)cc1 (configuration not stated)	6	1	-3	-2	5	6	/	/	/
CCCCCCCCN1C(=O)[C@H](CC(=O)NCc2ccc(OC)c(OC)c2)C[C@@]2(C(=O)OCC)CCCC=C12	/	22	-4	/	/	10	/	/	/
Cc1ccc(NC(=O)CN(C)C(=O)c2ccc(NS(=O)(=O)c3ccc4[nH]c(=O)[nH]c4c3)cc2)cc1	-16	-6	-1	-3	13	1	/	/	/
CCCc1c(C(=O)N/N=C/c2c[nH]c3ccccc23)nnn1-c1nonc1N	/	-5	1	/	/	43*	36	0	-18
Nc1ccc(C=Cc2ccc(N)cc2)cc1	/	1	8	/	/	-2	/	/	/
O=C(COc1cccc(Cl)c1)N/N=C\c1cc2ccccc2nc1Cl	-6	-6	-1	1	-2	53*	42	-1	-10
COc1cc2ccccc2cc1C(=O)Nc1ccc(Cc2ccncc2)cc1	-2	-12	-3	2	24	48*	39	1	1
O=C(NCCO)c1cccc(-c2cnc3c(Nc4cccc(OC(F)(F)C(F)F)c4)nccn23)c1	/	-14	1	/	/	40	/	/	/
Cc1noc(C)c1COc1ccccc1C(=O)NC1CCC(C)CC1 (configuration not stated)	7	-2	-1	13	6	3	/	/	/
O=C(NCc1ccc(F)cc1)C1CCCN(C(=O)Nc2ccc(F)cc2)C1 (configuration not stated)	12	1	1	-2	2	51*	33	2	1
SMILES	APJ antag	CXCR6 block	HTR2A ag	APJ ag	CCR6 antagonist	EBI2 block	EBI2 conf	EBI2 ag	bGal cs
O=C(CNc1ccccc1)c1ccc([N+](=O)[O-])cc1	-7	-7	-1	6	20	-3	/	/	/
Cc1ccc(CNC(=O)CN(C(=O)N2CCN(C)CC2)S(=O)(=O)c2ccc(C)cc2)cc1	21	8	-4	-1	-5	-3	/	/	/
O=C(COc1ccc(Cl)cc1)N1CCN(S(=O)(=O)c2ccccc2)CC1	-9	-2	-2	3	5	87*	68*	-1	-15
COc1ccc(S(=O)(=O)/N=C2/C=CC(=O)C(C)=C2C)cc1	-14	12	1	-1	13	6	/	/	/
CSc1ccc(C2=CC(=O)C[C@H](c3ccc4c(c3)OCO4)C2)cc1	0	2	-1	-4	11	41*	28	-1	-4
Cc1cc(C)c(S(=O)(=O)N2CCN(C(=O)CCOc3ccccc3C)CC2)c(C)c1	-4	0	-5	-3	7	81*	46	2	8
COc1ccc([C@H]2CC(=O)C=C(c3ccc4c(c3)sc3ccccc34)C2)cc1	7	0	2	-1	20	55*	19	1	9
C=CCN1C(=O)NC(c2ccccc2)(C(F)(F)F)S/C1=C(\C#N)c1nnc(N2CCOCC2)n1-c1ccccc1 (configuration not stated)	9	5	1	-4	18	53*	53*	1	-12
O=C(Cn1cncn1)N/N=C/c1ccc(Cl)cc1	-11	-6	3	-1	6	-9	/	/	/
CCOC(=O)Cc1csc(NC(=O)c2cc(-c3ccncc3)nc3ccccc23)n1	-25	-2	-3	2	19	-2	/	/	/

Source: PubChem (several laboratories)
